Laboratory results from ChEMBL document CHEMBL3758103, “Anti-herpetic and anti-dengue activity of abietane ferruginol analogues synthesized from (+)-dehydroabietylamine” (Eur J Med Chem, 2016).
Activity calls are given as the source filed them. No cut-off for these calls is given here.

Columns and labels:
Fusarium oxysporum = test: Antifungal activity against Fusarium oxysporum ATCC 48112 assessed as microbial growth inhibition after 48 hrs by microdilution assay; format: functional, organism-based
Summary of the method: (§1)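 Broth microdilution under CLSI M38-A with modifications, in duplicate, at final compound concentrations of 50–3.125 μg/mL. […] Values are the geometric mean of duplicate tests in three assays. Assay DMSO was 0.05%.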

Human alphaherpesvirus 2 [1] = test: Antiviral activity against HHV-2 VR-734-G infected in African green monkey Vero cells assessed as reduction in plaque formation administered simultaneously with virus for 1 hr measured after 72 hrs by crystal violet staining technique; format: functional, organism-based
Summary of the method: (§2)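 Plaque reduction on Vero monolayers (2.5 × 10^4 cells/well) infected with 100 PFU/well. Pre-infection arm: virus–compound mixture added for 1 h at 37 °C, PBS wash, then CMC overlay. Post-infection arm: virus adsorbed 1 h, washed, then compound given in CMC. CMC was 1% for HHV-1, 0.75% for HHV-2 and 2% for DENV-2. Plates ran 72 h (HHV) or 8 days (DENV-2) before crystal violet staining. EC50 came from linear regression over ≥4 dilutions in quadruplicate.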

Human alphaherpesvirus 1 [2] = test: Antiviral activity against HHV-1 CDC Atlanta infected in African green monkey Vero cells assessed as maximal non toxic concentration causing reduction of viral titer after 48 hrs by crystal violet staining assay; format: functional
Summary of the method: (§3)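 End-point titration on Vero monolayers (2.0 × 10^4 cells/well, ≥80% confluent) with 10 TCID50 virus. Virus–compound mixtures (6.25–50 μg/mL) in DMEM/2% FBS with CMC (1% for HHV-1, 0.5% for HHV-2) were held 15 min at room temperature. Incubation was 48 h (HHV-1) or 72 h (HHV-2) at 37 °C, then formaldehyde/crystal violet staining and plaque counting. Read-out is the viral titer reduction factor. Two experiments in quadruplicate.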

[3] = Selectivity index, ratio of IC50 for African green monkey vero cells to EC50 for DENV-2 compound administered post viral infection
Summary of the method: (§4)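 Antiviral SI calculated as Vero IC50 divided by the post-infection plaque-reduction EC50 for each virus on Vero cells.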

Candida albicans = test: Antifungal activity against Candida albicans […] assessed as microbial growth inhibition after 24 hrs by microdilution assay; format: functional, organism-based
Summary of the method: (§5)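 Yeast microdilution by the AFST-EUCAST method at an inoculum of 1–5 × 10^5 CFU/mL, final compound concentrations 50–3.125 μg/mL, in duplicate. MIC is the lowest concentration giving 90% growth reduction after 24 h at 35 °C. Untreated inoculum served as negative control. Values are the geometric mean of duplicate tests in three assays.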

Human alphaherpesvirus 2 [4] = test: Antiviral activity against HHV-2 VR-734-G infected in African green monkey Vero cells assessed as reduction in plaque formation administered post viral infection after 72 hrs by crystal violet staining technique; format: functional, organism-based; conditions: Human alphaherpesvirus 2, VR-734-G; summary of the method: as §2
dengue virus type 2 [5] = test: Antiviral activity against DENV-2 New guinea infected in African green monkey Vero cells assessed as inhibition of virus-induced cytopathic effect after 3 days by crystal violet staining based inverted microscopic analysis relative to control; format: functional, organism-based
Jurkat = test: Cytotoxicity against human Jurkat cells assessed as cell growth inhibition after 48 hrs by MTT assay; format: functional, cell-based
Summary of the method: (§6)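 MTT assay. Vero and HeLa cells plated at 2.0 × 10^4/well and preincubated 24 h; Jurkat and U937 plated at 3.0 × 10^4/well. Compounds were applied 48 h at 37 °C, 5% CO2, with 0.05% DMSO. Absorbance read at 570 nm and IC50 taken by linear regression. Values are the geometric mean of two experiments in quadruplicate.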

Candida tropicalis = test: Antifungal activity against Candida tropicalis ATCC 200956 assessed as microbial growth inhibition after 24 hrs by microdilution assay; format: functional, organism-based; summary of the method: as §5
Human alphaherpesvirus 2 [6] = test: Antiviral activity against HHV-2 VR-734-G infected in African green monkey Vero cells assessed as maximal non toxic concentration causing reduction of viral titer after 72 hrs by crystal violet staining assay; format: functional; summary of the method: as §3
Human alphaherpesvirus 1 [7] = test: Antiviral activity against HHV-1 CDC Atlanta infected in African green monkey Vero cells assessed as viral plaque size reduction at 29 uM after 72 hrs by crystal violet staining based inverted microscopic analysis relative to control; format: functional; design: scale not given: the % may be the effect or the level left
Summary of the method: (§7)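 Vero cells (2.5 × 10^4/well) infected with 100 PFU/well, with compound in CMC added 2 h after infection. Incubation was 72 h for HHV strains and 8 days for DENV-2, then formaldehyde/crystal violet staining. Twenty plaques per concentration per well were imaged and their areas […] measured against mock-treated controls. Two experiments in duplicate.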

[8] = Cytotoxicity against human U937 cells assessed as cell growth inhibition after 48 hrs by MTT assay; format: functional, cell-based; conditions: U-937, 48 h; summary of the method: as §6
Candida parapsilosis = test: Antifungal activity against Candida parapsilosis ATCC 22019 assessed as microbial growth inhibition after 24 hrs by microdilution assay; format: functional, organism-based; summary of the method: as §5
Human alphaherpesvirus 1 [9] = test: Antiviral activity against HHV1 CDC Atlanta infected in African green monkey Vero cells assessed as reduction of viral titer at maximal non-toxic concentration after 48 hrs by crystal violet staining assay relative to control; format: functional; summary of the method: as §3
[10] = Selectivity index, ratio of IC50 for African green monkey vero cells to EC50 for HHV-2 compound administered post viral infection; summary of the method: as §4
Vero [11] = test: Cytotoxicity against African green monkey Vero cells assessed as inhibition of cell proliferation after 8 days; format: cell-based; conditions: Chlorocebus sabaeus, 192 h
Vero [12] = test: Cytotoxicity against African green monkey Vero cells assessed as inhibition of cell proliferation after 72 hrs; format: cell-based; conditions: Chlorocebus sabaeus
dengue virus type 2 [13] = test: Antiviral activity against DENV-2 New guinea infected in African green monkey Vero cells assessed as viral plaque size reduction at 3.6 uM after 8 days by crystal violet staining based inverted microscopic analysis relative to control; format: functional; design: scale not given: the % may be the effect or the level left; summary of the method: as §7
Human alphaherpesvirus 1 [14] = test: Antiviral activity against HHV-1 CDC Atlanta infected in African green monkey Vero cells assessed as reduction in plaque formation administered simultaneously with virus for 1 hr measured after 72 hrs by crystal violet staining technique; format: functional, organism-based; summary of the method: as §2
Aspergillus fumigatus = test: Antifungal activity against Aspergillus fumigatus ATCC 204305 assessed as microbial growth inhibition by microdilution assay; format: functional, organism-based; summary of the method: as §1
Human alphaherpesvirus 1 [15] = test: Antiviral activity against acyclovir-resistant HHV-1 29R infected in African green monkey Vero cells assessed as viral plaque size reduction at 29 uM after 72 hrs by crystal violet staining based inverted microscopic analysis relative to control; format: functional; design: scale not given: the % may be the effect or the level left; summary of the method: as §7
Aspergillus flavus = test: Antifungal activity against Aspergillus flavus ATCC 204304 assessed as microbial growth inhibition by microdilution assay; format: functional, organism-based; summary of the method: as §1
HeLa = test: Cytotoxicity against human HeLa cells assessed as cell growth inhibition after 48 hrs by MTT assay; format: functional, cell-based; summary of the method: as §6
Human alphaherpesvirus 1 [16] = test: Antiviral activity against HHV-1 CDC Atlanta infected in African green monkey Vero cells assessed as reduction in plaque formation administered post viral infection after 72 hrs by crystal violet staining technique; format: functional, organism-based; conditions: vero; summary of the method: as §2
dengue virus type 2 [17] = test: Antiviral activity against DENV-2 New guinea infected in African green monkey Vero cells assessed as reduction in plaque formation administered simultaneously with virus for 1 hr measured after 8 days by crystal violet staining technique; format: functional, organism-based; summary of the method: as §2
Human alphaherpesvirus 2 [18] = test: Antiviral activity against HHV-2 VR-734-G infected in African green monkey Vero cells assessed as reduction of viral titer at maximal non-toxic concentration after 72 hrs by crystal violet staining assay relative to control; format: functional; summary of the method: as §3
dengue virus type 2 [19] = test: Antiviral activity against DENV-2 New guinea infected in African green monkey Vero cells assessed as reduction in plaque formation administered post viral infection after 8 days by crystal violet staining technique; format: functional, organism-based; conditions: 192 h; summary of the method: as §2
Aspergillus terreus = test: Antifungal activity against Aspergillus terreus CDC 317 assessed as microbial growth inhibition by microdilution assay; format: functional, organism-based; summary of the method: as §1
dengue virus type 2 [20] = test: Antiviral activity against DENV-2 New guinea infected in African green monkey Vero cells assessed as maximal non toxic concentration causing inhibition of virus-induced cytopathic effect after 3 days by crystal violet staining based inverted microscopic analysis; format: functional

CC(C)c1cc2c(cc1O)[C@@]1(C)CCC[C@@](C)(CN3C(=O)c4ccccc4C3=O)[C@@H]1CC2
Activity (Fusarium oxysporum): inactive | EC50 (Human alphaherpesvirus 2 [1]): Not Active | MNTD (Human alphaherpesvirus 1 [2]): 14.5 µM | Ratio IC50/EC50 [3]: 57.7 | Activity (Candida albicans): inactive | EC50 (Human alphaherpesvirus 2 [4]): 19.2 µM | Activity (dengue virus type 2 [5]): Active | IC50 (Jurkat): > 50 µM | Activity (Candida tropicalis): inactive | MNTD (Human alphaherpesvirus 2 [6]): 29 µM | Activity (Human alphaherpesvirus 1 [7]): 93.7% | IC50 [8]: > 50 µM | Activity (Candida parapsilosis): inactive | fold change (FC) (Human alphaherpesvirus 1 [9]): 100 | Ratio IC50/EC50 [10]: 10 | IC50 (Vero [11]): 80.8 µM | IC50 (Vero [12]): 191 µM | Activity (dengue virus type 2 [13]): 77.9% | EC50 (Human alphaherpesvirus 1 [14]): Not Active | Activity (Aspergillus fumigatus): inactive | Activity (Human alphaherpesvirus 1 [15]): 87.1% | Activity (Aspergillus flavus): inactive | IC50 (HeLa): > 50 µM | EC50 (Human alphaherpesvirus 1 [16]): Not Active | EC50 (dengue virus type 2 [17]): Not Active | fold change (FC) (Human alphaherpesvirus 2 [18]): 1000 | EC50 (dengue virus type 2 [19]): 1.4 µM | Activity (Aspergillus terreus): inactive

NC(=O)c1ncn([C@@H]2O[C@H](CO)[C@@H](O)[C@H]2O)n1 [RIBAVIRIN]
MNTD (dengue virus type 2 [20]): 123 µM | Activity (dengue virus type 2 [5]): Active | EC50 (dengue virus type 2 [19]): 13.5 µM
